Experimental data published in ChEMBL document CHEMBL3259728, “Design, synthesis and biological evaluation of some novel substituted quinazolines as antitumor agents” (2014).

Key:
Format in all cases: functional
M14 [1] = assay: Growth inhibition of human M14 cells assessed as cell growth at 10^-4 M after 48 hrs by SRB assay; settings: M14, 48 h, read-out: Activity
U-251 [2] = assay: Growth inhibition of human U251 cells assessed as cell growth at 10^-4 M after 48 hrs by SRB assay; settings: U-251, 48 h, read-out: Activity
KM12 = assay: Growth inhibition of human KM12 cells assessed as cell growth at 10^-4 M after 48 hrs by SRB assay; settings: KM12, 48 h, read-out: Activity
RPMI-8226 = assay: Growth inhibition of human RPMI8226 cells assessed as cell growth at 10^-4 M after 48 hrs by SRB assay; settings: RPMI-8226, 48 h, read-out: Activity
M14 [3] = assay: Growth inhibition of human M14 cells assessed as cell growth at 10^-8 M after 48 hrs by SRB assay; settings: M14, 48 h, read-out: Activity
HCT-116 [4] = assay: Growth inhibition of human HCT116 cells assessed as cell growth at 10^-8 M after 48 hrs by SRB assay; settings: HCT-116, 48 h, read-out: Activity
SK-MEL-5 = assay: Growth inhibition of human SK-MEL-5 cells assessed as cell growth at 10^-5 M after 48 hrs by SRB assay; settings: SK-MEL-5, 48 h, read-out: Activity
SR [5] = assay: Growth inhibition of human SR cells assessed as cell growth at 10^-5 M after 48 hrs by SRB assay; settings: read-out: Activity
K562 [6] = assay: Growth inhibition of human K562 cells assessed as cell growth at 10^-5 M after 48 hrs by SRB assay; settings: K562, 48 h, read-out: Activity
A498 = assay: Growth inhibition of human A498 cells assessed as cell growth at 10^-6 M after 48 hrs by SRB assay; settings: A498, 48 h, read-out: Activity
How it was run: (§1)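 Five-dose NCI panel protocol. Each dose (10^-4 to 10^-8 M, 10-fold steps) was given as 48 h continuous exposure, and protein was measured by SRB staining. Percentage growth at each level is [(Ti−Tz)/(C−Tz)]×100, where Tz is time-zero absorbance and C is untreated control.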

SK-MEL-28 = assay: Growth inhibition of human SK-MEL-28 cells assessed as cell growth at 10^-6 M after 48 hrs by SRB assay; settings: SK-MEL-28, 48 h, read-out: Activity
Malme-3M = assay: Growth inhibition of human MALME-3M cells assessed as cell growth at 10^-6 M after 48 hrs by SRB assay; settings: read-out: Activity
U-251 [7] = assay: Growth inhibition of human U251 cells assessed as cell growth at 10^-6 M after 48 hrs by SRB assay; settings: U-251, 48 h, read-out: Activity
NCI-H226 = assay: Growth inhibition of human NCI-H226 cells assessed as cell growth at 10^-4 M after 48 hrs by SRB assay; settings: NCI-H226, 48 h, read-out: Activity
SN12C = assay: Growth inhibition of human SN12C cells assessed as cell growth at 10^-5 M after 48 hrs by SRB assay; settings: read-out: Activity
NCI-H322M = assay: Growth inhibition of human NCI-H322M cells assessed as cell growth at 10^-5 M after 48 hrs by SRB assay; settings: read-out: Activity
HCT-116 [8] = assay: Growth inhibition of human HCT116 cells assessed as cell growth at 10^-6 M after 48 hrs by SRB assay; settings: HCT-116, 48 h, read-out: Activity
[9] = Growth inhibition of human EKVX cells assessed as cell growth at 10^-6 M after 48 hrs by SRB assay; settings: read-out: Activity
[10] = Cytotoxicity against human UACC62 cells after 48 hrs by SRB assay; settings: UACC-62, 48 h
How it was run: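 NCI 60-cell-line panel, 48 h continuous exposure to five 10-fold dilutions from 10^-4 to 10^-8 M. SRB protein staining was read spectrophotometrically, with time-zero, untreated-control and treated absorbances. GI50, TGI and LC50 were derived from the percentage-growth formulas. Values outside the tested range are expressed as more or less than the maximum or minimum concentration.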

[11] = Growth inhibition of human MOLT4 cells assessed as cell growth at 10^-6 M after 48 hrs by SRB assay; settings: MOLT-4, 48 h, read-out: Activity
T47D = assay: Growth inhibition of human T47D cells assessed as cell growth at 10^-7 M after 48 hrs by SRB assay; settings: read-out: Activity
786-0 = assay: Growth inhibition of human 786-0 cells assessed as cell growth at 10^-7 M after 48 hrs by SRB assay; settings: 786-0, 48 h, read-out: Activity; how it was run: as §1
U-251 [12] = assay: Growth inhibition of human U251 cells assessed as cell growth at 10^-7 M after 48 hrs by SRB assay; settings: U-251, 48 h, read-out: Activity
[13] = Growth inhibition of human SF295 cells assessed as cell growth at 10^-7 M after 48 hrs by SRB assay; settings: SF-295, 48 h, read-out: Activity
SF-268 = assay: Growth inhibition of human SF268 cells assessed as cell growth at 10^-7 M after 48 hrs by SRB assay; settings: SF-268, 48 h, read-out: Activity
[14] = Growth inhibition of human HCC2998 cells assessed as cell growth at 10^-7 M after 48 hrs by SRB assay; settings: HCC 2998, 48 h, read-out: Activity
COLO 205 = assay: Growth inhibition of human COLO205 cells assessed as cell growth at 10^-7 M after 48 hrs by SRB assay; settings: COLO 205, 48 h, read-out: Activity; how it was run: as §1
SR [15] = assay: Growth inhibition of human SR cells assessed as cell growth at 10^-7 M after 48 hrs by SRB assay; settings: read-out: Activity
K562 [16] = assay: Growth inhibition of human K562 cells assessed as cell growth at 10^-7 M after 48 hrs by SRB assay; settings: K562, 48 h, read-out: Activity
ACHN = assay: Growth inhibition of human ACHN cells assessed as cell growth at 10^-8 M after 48 hrs by SRB assay; settings: read-out: Activity; how it was run: as §1
[17] = Cytotoxicity against human HCT15 cells after 48 hrs by SRB assay; settings: HCT-15, 48 h
How it was run: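 NCI 60-cell-line panel of human tumour lines from nine cancer types. Continuous 48 h exposure at five 10-fold dilutions from 10^-4 to 10^-8 M, with 5-FU as positive control. SRB protein stain read spectrophotometrically at time zero, untreated control and each concentration. GI50, TGI and LC50 were derived from the [(Ti−Tz)/(C−Tz)]×100 growth relations, and out-of-range values are given as > or < the tested limits.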

CAKI-1 = assay: Growth inhibition of human CAKI-1 cells assessed as cell growth at 10^-4 M after 48 hrs by SRB assay; settings: CAKI-1, 48 h, read-out: Activity; how it was run: as §1
[18] = read-out: LC50 (the source's name)
[19] = read-out: pLC50 (the source's name) (converted)

Cc1ccc(-c2nc3ccc(Cl)cc3c(=O)n2/N=C/c2ccccc2)cc1
growth at 100 µM (M14 [1]): 47% | growth at 100 µM (U-251 [2]): 7% | growth at 100 µM (KM12): 63% | growth at 100 µM (RPMI-8226): 60% | growth at 0.01 µM (M14 [3]): 95% | growth at 0.01 µM (HCT-116 [4]): 100% | growth at 10 µM (SK-MEL-5): 57% | growth at 10 µM (SR [5]): 63% | growth at 10 µM (K562 [6]): 72% | growth at 1 µM (A498): 85% | growth at 1 µM (SK-MEL-28): 93% | growth at 1 µM (Malme-3M): 74% | growth at 1 µM (U-251 [7]): 93% | growth at 100 µM (NCI-H226): 18% | growth at 10 µM (SN12C): 51% | growth at 10 µM (NCI-H322M): 52% | growth at 1 µM (HCT-116 [8]): 87% | growth at 1 µM [9]: 76% | GI50 ([10]; read-out: GI50): 25.8 µM | CC50 [10, 18]: > 100 µM | TGI ([10]; read-out: TGI): > 100 µM | GI50 ([10]; read-out: pGI50 (converted)): 25.7 µM | CC50 [10, 19]: > 100 µM | TGI ([10]; read-out: pTGI): > 100 µM | growth at 1 µM [11]: 99% | growth at 0.1 µM (T47D): 88% | growth at 0.1 µM (786-0): 93% | growth at 0.1 µM (U-251 [12]): 99% | growth at 0.1 µM [13]: 80% | growth at 0.1 µM (SF-268): 88% | growth at 0.1 µM [14]: 102% | growth at 0.1 µM (COLO 205): 116% | growth at 0.1 µM (SR [15]): 93% | growth at 0.1 µM (K562 [16]): 97% | growth at 0.01 µM (ACHN): 93% | GI50 ([17]; read-out: GI50): > 100 µM | CC50 [17, 18]: > 100 µM | TGI ([17]; read-out: TGI): > 100 µM | GI50 ([17]; read-out: pGI50 (converted)): > 100 µM | CC50 [17, 19]: > 100 µM | TGI ([17]; read-out: pTGI): > 100 µM | growth at 100 µM (CAKI-1): 32%
